# How the values were obtained:
# tumor xenografts = settings: cited from earlier work
# HDAC = settings: cited from earlier work
# [1] = cited from earlier work
# [2] = Baboon arterial plasma analysis of unmetabolized radiotracer during PET; type: in vivo
# [3] = system: Histone Deacetylase in the baboon brain; assay: Baboon brain PET imaging with graphical analysis; type: in vivo; settings: for average reduction in Vd of [^18F]FAHA: comparison of 0.5 and 0.25 mg/kg
# [4] = Compartment modelling of [^18F]FAC uptake in baboon brain; type: in vivo; settings: one animal; fixed for all four studies
# In short: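 Two baboons. Arterial blood was sampled every 5 s for 2 min, then at longer intervals, centrifuged, and plasma counted. Brain time-activity curves from studies with the injected labelled metabolite were fitted with one- and two-compartment models. Fitted rate constants were fixed across studies to estimate metabolite brain uptake from peripheral radiotracer metabolism, using the metabolite fraction of arterial plasma input.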
# Log D = type: physicochemical
# plasma proteins = assay: Plasma protein binding; type: in vitro ADME
# [5] = Stability of [^18F]FAHA in medium alone; type: in vitro ADME; settings: incubated in medium alone; no detection of [^18F]FAC
# [6] = In vitro whole blood and plasma incubation, radio-TLC; type: in vitro ADME, baboon
# In short: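 Arterial whole blood or plasma (0.5 ml) came from one baboon 1 h after HDAC-inhibitor pretreatment (0.25 mg/kg), just before radiotracer dosing. Radiotracer was added at room temperature. Percent intact radiotracer was measured by radio-TLC after 10, 20 and 30 min.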
# Plasma protein binding = type: in vitro ADME; settings: plasma
smiles,measurement,setting,value
"O=C(CCCCCCC(=O)Nc1ccccc1)NO [SAHA, suberanilohydroxamic acid]",effect on [^18F]FAHA radiotracer uptake,tumor xenografts; rodent tumor xenograft study,inhibit radiotracer uptake
same,effect on [^18F]FAHA radiotracer uptake,HDAC; rat brain study,inhibit radiotracer uptake
same,clinical doses well tolerated,[1],> 5 mg/kg
same,effect on rate of metabolism of [^18F]FAHA in baboon plasma,"[2]; SAHA 0.25, 0.5, 1.0 mg/kg iv, dose dependent manner",decrease the rate of metabolism
same,average % reduction in Vd of [^18F]FAHA,"[3]; 0.25 mg/kg, Brooke",12 ± 12%
same,average % reduction in Vd of [^18F]FAHA,"[3]; 0.25 mg/kg, Lulu",25 ± 8%
same,average reduction in Vd of [^18F]FAHA,[3]; 0.25 mg/kg,25± 5%
same,average reduction in Vd of [^18F]FAHA,[3]; 0.5 mg/kg,30± 9%
same,average % reduction in Vd of [^18F]FAHA,"[3]; 1 mg/kg, Brooke, averaged over all 6 ROIs (excluding global)",43 ± 7%
same,average % reduction in Vd of [^18F]FAHA,"[3]; 1 mg/kg, Lulu, averaged over all 6 ROIs (excluding global)",52 ± 8%
"O=C(O)C[18F] [[^18F]FAC, [^18F]fluoroacetate]","K1 (2 compartment model, brain uptake of metabolite)",[4],0.018 ml/min/cc
same,k2 (2 compartment model),[4],0.04 min⁻¹
same,k3 (2 compartment model),[4],0.008 min⁻¹
same,k4 (2 compartment model),[4],.003 min⁻¹
same,logD,Log D,0.70
same,% of activity unbound to plasma proteins,plasma proteins,57.2%
"O=C(C[18F])NCCCCCC(=O)Nc1ccccc1 [[^18F]FAHA, 6-([^18F]fluoroacetamido)-1-hexanoicanilide]",stability in medium alone,[5],stable up to 2 h
same,% Unmetabolized [^18F]FAHA after incubation in vitro (radio-TLC),"[6]; Blood-post (1h after SAHA administration, 0.25 mg/kg), time 10",16%
same,% Unmetabolized [^18F]FAHA after incubation in vitro (radio-TLC),"[6]; Blood-post, time 20",0%
same,% Unmetabolized [^18F]FAHA after incubation in vitro (radio-TLC),"[6]; Blood-post, time 30",0%
same,% Unmetabolized [^18F]FAHA after incubation in vitro (radio-TLC),"[6]; Blood-pre (before SAHA pretreatment), time 10, room temperature",13%
same,% Unmetabolized [^18F]FAHA after incubation in vitro (radio-TLC),"[6]; Blood-pre, time 20",0%
same,% Unmetabolized [^18F]FAHA after incubation in vitro (radio-TLC),"[6]; Blood-pre, time 30",0%
same,% Unmetabolized [^18F]FAHA after incubation in vitro (radio-TLC),"[6]; Plasma-post (1h after SAHA administration), time 10",96%
same,% Unmetabolized [^18F]FAHA after incubation in vitro (radio-TLC),"[6]; Plasma-post, time 20",96%
same,% Unmetabolized [^18F]FAHA after incubation in vitro (radio-TLC),"[6]; Plasma-post, time 30",94%
same,% Unmetabolized [^18F]FAHA after incubation in vitro (radio-TLC),"[6]; Plasma-pre (before SAHA pretreatment), time 10",98%
same,% Unmetabolized [^18F]FAHA after incubation in vitro (radio-TLC),"[6]; Plasma-pre, time 20",94%
same,% Unmetabolized [^18F]FAHA after incubation in vitro (radio-TLC),"[6]; Plasma-pre, time 30",94%
same,tumor to muscle ratios,tumor xenografts; between 30–60 min post-injection,2.2–2.4
same,peak uptake in tumor xenografts,"tumor xenografts; peak at 30 min, rats implanted with carcinoma cells",0.43 %ID/g
same,peak uptake in rat brain,HDAC,0.44 % ID/g
same,% Unmetabolized [^18F]FAHA in baboon plasma,"[2]; animal 1, Baseline, 1min after bolus injection",45%
same,% Unmetabolized [^18F]FAHA in baboon plasma,"[2]; animal 1, Baseline, 5min",2%
same,% Unmetabolized [^18F]FAHA in baboon plasma,"[2]; animal 1, Baseline, 10min",1%
same,% Unmetabolized [^18F]FAHA in baboon plasma,"[2]; animal 1, SAHA 0.25mg/kg iv 1 hour before, 1min",84%
same,% Unmetabolized [^18F]FAHA in baboon plasma,"[2]; animal 1, SAHA 0.25mg/kg iv 1 hour before, 2min",35%
same,% Unmetabolized [^18F]FAHA in baboon plasma,"[2]; animal 1, SAHA 0.25mg/kg iv 1 hour before, 5min",10%
same,% Unmetabolized [^18F]FAHA in baboon plasma,"[2]; animal 1, SAHA 0.25mg/kg iv 1 hour before, 10min",6%
same,% Unmetabolized [^18F]FAHA in baboon plasma,"[2]; animal 1, SAHA 0.5mg/kg iv 1 hour before, 1min",78%
same,% Unmetabolized [^18F]FAHA in baboon plasma,"[2]; animal 1, SAHA 0.5mg/kg iv 1 hour before, 2min",39%
same,% Unmetabolized [^18F]FAHA in baboon plasma,"[2]; animal 1, SAHA 0.5mg/kg iv 1 hour before, 5min",14%
same,% Unmetabolized [^18F]FAHA in baboon plasma,"[2]; animal 1, SAHA 0.5mg/kg iv 1 hour before, 10min",7%
same,% Unmetabolized [^18F]FAHA in baboon plasma,"[2]; animal 1, SAHA 1.0mg/kg iv 1 hour before, 1min",86%
same,% Unmetabolized [^18F]FAHA in baboon plasma,"[2]; animal 1, SAHA 1.0mg/kg iv 1 hour before, 2min",34%
same,% Unmetabolized [^18F]FAHA in baboon plasma,"[2]; animal 1, SAHA 1.0mg/kg iv 1 hour before, 5min",22%
same,% Unmetabolized [^18F]FAHA in baboon plasma,"[2]; animal 1, SAHA 1.0mg/kg iv 1 hour before, 10min",10%
same,% Unmetabolized [^18F]FAHA in baboon plasma,"[2]; animal 2, Baseline, 1min",52%
same,% Unmetabolized [^18F]FAHA in baboon plasma,"[2]; animal 2, Baseline, 2min",6%
same,% Unmetabolized [^18F]FAHA in baboon plasma,"[2]; animal 2, Baseline, 5min",2%
same,% Unmetabolized [^18F]FAHA in baboon plasma,"[2]; animal 2, Baseline, 10min",1%
same,% Unmetabolized [^18F]FAHA in baboon plasma,"[2]; animal 2, SAHA 0.25mg/kg iv 1 hour before, 1min",87%
same,% Unmetabolized [^18F]FAHA in baboon plasma,"[2]; animal 2, SAHA 0.25mg/kg iv 1 hour before, 2min",49%
same,% Unmetabolized [^18F]FAHA in baboon plasma,"[2]; animal 2, SAHA 0.25mg/kg iv 1 hour before, 5min",11%
same,% Unmetabolized [^18F]FAHA in baboon plasma,"[2]; animal 2, SAHA 0.25mg/kg iv 1 hour before, 10min",5%
same,% Unmetabolized [^18F]FAHA in baboon plasma,"[2]; animal 2, SAHA 0.5mg/kg iv 1 hour before, 1min",78%
same,% Unmetabolized [^18F]FAHA in baboon plasma,"[2]; animal 2, SAHA 0.5mg/kg iv 1 hour before, 2min",50%
same,% Unmetabolized [^18F]FAHA in baboon plasma,"[2]; animal 2, SAHA 0.5mg/kg iv 1 hour before, 5min",14%
same,% Unmetabolized [^18F]FAHA in baboon plasma,"[2]; animal 2, SAHA 0.5mg/kg iv 1 hour before, 10min",6%
same,% Unmetabolized [^18F]FAHA in baboon plasma,"[2]; animal 2, SAHA 1.0mg/kg iv 1 hour before, 1min",85%
same,% Unmetabolized [^18F]FAHA in baboon plasma,"[2]; animal 2, SAHA 1.0mg/kg iv 1 hour before, 5min",26%
same,% Unmetabolized [^18F]FAHA in baboon plasma,"[2]; animal 2, SAHA 1.0mg/kg iv 1 hour before, 10min",20%
same,fraction unbound,Plasma protein binding,0.539 ± 0.0176
same,peak brain uptake relative to [^18F]FAC,[3]; TACs in the same baboon,more than five times greater

# Source: paper PMC3167688 (Nuclear medicine and biology, 2009)
